Test results from ChEMBL document CHEMBL4219099, “Design, synthesis and biological evaluation of novel 7-azaspiro[3.5]nonane derivatives as GPR119 agonists” (Bioorg Med Chem, 2018).
In brackets after ≈: the same amount, converted by molar mass.

Assays:
[1] = biological target: T1, Glucose-dependent insulinotropic receptor (Homo sapiens, UniProt Q8TDV5); assay: Agonist activity at human GPR119 expressed in Flp-In-T-Rex-HEK293 cells assessed as increase in intracellular cAMP level after 30 mins by HTRF assay; type: functional, cell-based
T1 sequence (Q8TDV5 whole entry): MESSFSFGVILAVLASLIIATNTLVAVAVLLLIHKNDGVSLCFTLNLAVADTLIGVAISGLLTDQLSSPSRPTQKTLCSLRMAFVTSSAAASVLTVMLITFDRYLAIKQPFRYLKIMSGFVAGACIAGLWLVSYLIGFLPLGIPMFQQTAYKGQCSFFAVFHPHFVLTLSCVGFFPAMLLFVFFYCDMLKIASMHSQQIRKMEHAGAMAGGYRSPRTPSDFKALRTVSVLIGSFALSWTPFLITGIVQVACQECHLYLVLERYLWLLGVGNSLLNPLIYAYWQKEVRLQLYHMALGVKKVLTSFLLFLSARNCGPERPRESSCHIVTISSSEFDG
In short: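 Flp-In-T-Rex-HEK293 cells overexpressing human GPR119, tetracycline-induced 24 h, plated at 5000 cells/well in D-MEM with 1 mM IBMX and 0.01% BSA, then exposed to compound 30 min at 37 °C. cAMP read with HiRange HTRF kit. Basal cAMP subtracted from stimulated level; EC50 taken as concentration giving 50% of maximal response, fitted from dose-response curves.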

[2] = Aqueous solubility of the compound in pH 6.8 phosphate buffer after 24 hrs by HPLC analysis; type: physicochemical
In short: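 Excess solid shaken in pH 6.8 phosphate buffer at 25 °C for 24 h. Suspension centrifuged at 3000 and 11000 rpm, 10 min each. Supernatant diluted in 50% aqueous acetonitrile and quantified by reversed-phase HPLC (0.1% phosphoric acid/acetonitrile, column 40 °C, UV 210 nm).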

[3] = Solubility of the compound in fasted state simulated intestinal fluid incubated for 2 hrs in shaker and subsequently incubated at 37 degC for 22 hrs in water bath by HPLC analysis; type: physicochemical
In short: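 FaSSIF (pH 6.5) with excess compound shaken at 25 °C for 2 h, then held at 37 °C for 22 h. Centrifuged at 3000 and 11000 rpm, 10 min. Supernatant diluted with 50% aqueous acetonitrile or acetonitrile/methanol 1:1. Concentration by reversed-phase HPLC: 0.1% phosphoric acid/acetonitrile, column 40 °C, UV 210 nm.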

[4] = biological target: T2, Cytochrome P450 1A2 (Homo sapiens, UniProt P05177); assay: Inhibition of CYP1A2 in human liver microsomes; type: ADME
T2 sequence (P05177 whole entry): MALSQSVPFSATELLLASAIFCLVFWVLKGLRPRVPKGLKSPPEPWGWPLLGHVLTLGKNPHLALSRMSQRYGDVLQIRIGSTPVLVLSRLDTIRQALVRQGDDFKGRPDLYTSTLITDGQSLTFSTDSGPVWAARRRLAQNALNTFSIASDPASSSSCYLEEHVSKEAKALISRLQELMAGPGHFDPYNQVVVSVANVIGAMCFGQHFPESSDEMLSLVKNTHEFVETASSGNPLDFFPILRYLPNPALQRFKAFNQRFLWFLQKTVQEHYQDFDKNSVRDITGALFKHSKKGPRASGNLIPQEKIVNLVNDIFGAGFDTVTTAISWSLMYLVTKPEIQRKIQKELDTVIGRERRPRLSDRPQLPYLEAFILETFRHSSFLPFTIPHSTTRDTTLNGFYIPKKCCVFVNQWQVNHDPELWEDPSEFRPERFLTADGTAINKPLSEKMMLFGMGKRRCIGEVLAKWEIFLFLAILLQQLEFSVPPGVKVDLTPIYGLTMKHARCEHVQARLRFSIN

[5] = biological target: Cytochrome P450 2C9 (Homo sapiens, UniProt P11712); assay: Inhibition of CYP2C9 in human liver microsomes; type: ADME
[6] = biological target: Cytochrome P450 2C19 (Homo sapiens, UniProt P33261); assay: Inhibition of CYP2C19 in human liver microsomes; type: ADME
[7] = biological target: Cytochrome P450 2D6 (Homo sapiens, UniProt P10635); assay: Inhibition of CYP2D6 in human liver microsomes; type: ADME
[8] = biological target: Cytochrome P450 3A4 (Homo sapiens, UniProt P08684); assay: Inhibition of CYP3A4 in human liver microsomes; type: ADME
[9] = Clearance in Sprague-Dawley rat plasma at 3 mg/kg, iv or 10 mg/kg, po by liquid chromatography-tandem mass spectrometry analysis; type: ADME, organism-based
In short: (§1)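 Fasted male SD rats given a single dose, iv 3 mg/kg in 20% 2-hydroxypropyl-β-cyclodextrin or po 10 mg/kg in 0.5% methylcellulose with 0.1% Tween80. Tail-vein blood taken at time points and spun to plasma. Analyte quantified by LC-MS/MS; parameters from non-compartmental analysis.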

[10] = Volume of distribution at steady state in Sprague-Dawley rat plasma at 3 mg/kg, iv by liquid chromatography-tandem mass spectrometry analysis; type: ADME, organism-based; conditions: read-out: Vdss; in short: as §1
[11] = Half life in Sprague-Dawley rat plasma at 3 mg/kg, iv by liquid chromatography-tandem mass spectrometry analysis; type: ADME, organism-based; in short: as §1
[12] = AUC (0 to t) in Sprague-Dawley rat plasma at 10 mg/kg, po by liquid chromatography-tandem mass spectrometry analysis; type: ADME, organism-based; in short: as §1
[13] = Oral bioavailability in Sprague-Dawley rat plasma at 10 mg/kg by liquid chromatography-tandem mass spectrometry analysis; type: ADME, organism-based; in short: as §1
[14] = tested on: Rattus norvegicus; assay: Antidiabetic activity in Zucker diabetic rat assessed as reduction in plasma glucose AUC (0 to 2 hrs) at 10 mg/kg, po pretreated for 30 mins followed by glucose challenge by oGTT assay relative to control; type: functional; set-up: scale not given: the % may be the effect or the level left
In short: (§2)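 Male Zucker diabetic fatty and lean rats, 9 weeks old, fasted overnight. Dosed orally in 20 w/v% HP-β-CD; 30 min later given oral glucose at 2 g/kg. Tail-vein plasma glucose followed over 2 h by glucose assay kit. Glucose excursion expressed as ΔAUC 0–2 h versus vehicle; mean ± SE, Welch's t-test.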

[15] = tested on: Rattus norvegicus; assay: Antidiabetic activity in Zucker diabetic rat assessed as reduction in plasma glucose AUC (0 to 2 hrs) at 30 mg/kg, po pretreated for 30 mins followed by glucose challenge by oGTT assay relative to control; type: functional; set-up: scale not given: the % may be the effect or the level left; in short: as §2

Cytochrome P450 2C9, sequence (P11712 whole entry): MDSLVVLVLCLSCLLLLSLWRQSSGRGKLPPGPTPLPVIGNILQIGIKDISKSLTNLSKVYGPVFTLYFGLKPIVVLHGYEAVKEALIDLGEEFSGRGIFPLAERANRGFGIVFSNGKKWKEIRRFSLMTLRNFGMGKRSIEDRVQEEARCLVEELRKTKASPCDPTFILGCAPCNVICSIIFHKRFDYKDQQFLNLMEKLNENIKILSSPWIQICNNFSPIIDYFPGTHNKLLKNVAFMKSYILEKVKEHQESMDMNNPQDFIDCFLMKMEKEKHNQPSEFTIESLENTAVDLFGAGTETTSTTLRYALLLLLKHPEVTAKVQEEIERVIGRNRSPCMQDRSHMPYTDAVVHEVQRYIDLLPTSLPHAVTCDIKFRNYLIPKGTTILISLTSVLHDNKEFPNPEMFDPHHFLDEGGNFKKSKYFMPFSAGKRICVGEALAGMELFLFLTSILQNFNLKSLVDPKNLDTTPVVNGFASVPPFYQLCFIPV
Cytochrome P450 2C19, sequence (P33261 whole entry): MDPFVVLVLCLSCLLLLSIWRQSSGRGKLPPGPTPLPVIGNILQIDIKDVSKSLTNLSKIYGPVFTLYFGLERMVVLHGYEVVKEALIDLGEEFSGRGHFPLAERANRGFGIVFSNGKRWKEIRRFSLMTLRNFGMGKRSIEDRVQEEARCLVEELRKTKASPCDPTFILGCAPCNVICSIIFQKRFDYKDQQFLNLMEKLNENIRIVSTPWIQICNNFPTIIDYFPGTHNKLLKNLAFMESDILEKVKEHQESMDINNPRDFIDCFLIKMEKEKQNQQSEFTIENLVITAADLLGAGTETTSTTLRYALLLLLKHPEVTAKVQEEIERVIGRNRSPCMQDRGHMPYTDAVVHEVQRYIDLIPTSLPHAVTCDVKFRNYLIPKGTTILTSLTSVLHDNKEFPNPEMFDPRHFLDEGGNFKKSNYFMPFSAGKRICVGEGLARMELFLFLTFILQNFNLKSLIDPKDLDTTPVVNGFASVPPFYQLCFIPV
Cytochrome P450 3A4, sequence (P08684 whole entry): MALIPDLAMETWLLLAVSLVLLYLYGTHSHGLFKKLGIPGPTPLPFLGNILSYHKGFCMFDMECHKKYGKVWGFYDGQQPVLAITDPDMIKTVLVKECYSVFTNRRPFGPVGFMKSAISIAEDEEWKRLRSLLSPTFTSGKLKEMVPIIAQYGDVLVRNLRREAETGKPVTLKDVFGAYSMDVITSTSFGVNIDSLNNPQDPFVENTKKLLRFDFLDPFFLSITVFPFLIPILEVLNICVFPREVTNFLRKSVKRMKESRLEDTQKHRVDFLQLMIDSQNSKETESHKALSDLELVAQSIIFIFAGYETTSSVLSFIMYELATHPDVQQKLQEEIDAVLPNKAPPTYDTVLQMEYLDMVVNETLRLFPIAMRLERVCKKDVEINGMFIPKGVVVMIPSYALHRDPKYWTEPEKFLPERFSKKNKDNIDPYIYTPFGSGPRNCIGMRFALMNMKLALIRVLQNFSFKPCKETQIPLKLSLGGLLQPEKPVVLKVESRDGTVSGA
Cytochrome P450 2D6, sequence (P10635 whole entry): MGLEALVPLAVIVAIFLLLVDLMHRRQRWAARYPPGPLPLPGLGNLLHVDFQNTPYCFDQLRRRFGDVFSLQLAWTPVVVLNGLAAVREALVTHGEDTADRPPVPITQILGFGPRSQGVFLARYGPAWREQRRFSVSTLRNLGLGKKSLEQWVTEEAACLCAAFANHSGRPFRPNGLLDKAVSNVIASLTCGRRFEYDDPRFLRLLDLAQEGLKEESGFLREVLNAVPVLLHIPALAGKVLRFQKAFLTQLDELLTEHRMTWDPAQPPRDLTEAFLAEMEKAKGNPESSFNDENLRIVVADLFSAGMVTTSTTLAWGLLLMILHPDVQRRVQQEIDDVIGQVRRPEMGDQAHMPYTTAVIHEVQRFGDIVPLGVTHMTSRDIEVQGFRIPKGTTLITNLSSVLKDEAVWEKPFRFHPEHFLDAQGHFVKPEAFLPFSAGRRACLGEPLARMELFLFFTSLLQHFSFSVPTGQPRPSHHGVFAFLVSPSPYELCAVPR

Structure (SMILES) | EC50 [1] [nM] | solubility at 24 h [2] [µg/mL] | solubility at 24 h [3] [µg/mL] | further results
CC(C)(C)OC(=O)N1CCC2(CCC(CCOc3ccc(S(C)(=O)=O)cc3)CC2)CC1 | 55 |  |  | 
CC(C)(C)OC(=O)N1CCC2(CC1)CC(CCCOc1ccc(S(C)(=O)=O)cc1)C2 | 14 | < 0.13 | 3.48 (≈ 7.95 µM) | 
CC(C)OC(=O)N1CCC2(CC1)CC(CCCOc1ccc(C(=O)N(C)C3CC3)c(F)c1)C2 | 67 |  |  | 
CC(C)c1noc(N2CCC3(CC2)CC(CCCOc2ccc(S(C)(=O)=O)cc2)C3)n1 | 35 | < 0.13 | 2.51 (≈ 5.61 µM) | 
CC(C)(C)OC(=O)N1CCC2(CCC(CCCOc3ccc(S(C)(=O)=O)cc3)CC2)CC1 | 2590 |  |  | 
CCc1cnc(N2CCC3(CC2)CC(CCCOc2ccc(S(C)(=O)=O)cc2F)C3)nc1 | 225 |  |  | 
CC(C)(C)OC(=O)N1CCC2(CC1)CC2CCOc1ccc(S(C)(=O)=O)cc1 (stereo unspecified) | 2390 |  |  | 
CC(C)OC(=O)N1CCC2(CC1)CC(CCCOc1ccc(C(=O)N3CCCC3)c(F)c1)C2 | 29 | 3.85 (≈ 8.36 µM) | 92.4 (≈ 201 µM) | IC50 ([4]; read-out: IC50): < 10000 nM; IC50 ([5]; read-out: IC50): < 10000 nM; IC50 ([6]; read-out: IC50): < 10000 nM
CC(C)OC(=O)N1CCC2(CC1)CC(CCCOc1ccc(S(C)(=O)=O)c(F)c1)C2 | 18 | < 0.16 | 2.52 (≈ 5.71 µM) | 
CC(C)OC(=O)N1CCC2(CC1)CC(CCCOc1ccc(C(N)=O)c(F)c1)C2 | 52 |  |  | 
CC(C)OC(=O)N1CCC2(CC1)CC(CCCOc1ccc(C(=O)NC3CC3)c(F)c1)C2 | 8 | 0.21 (≈ 0.47 µM) | 8.58 (≈ 19.2 µM) | 
CC1(OC(=O)N2CCC3(CC2)CC(CCCOc2ccc(S(C)(=O)=O)c(F)c2)C3)CC1 | 13 | < 0.15 | 1.27 (≈ 2.8 µM) | 
CC(C)(C)COC(=O)N1CCC2(CC1)CC(CCCOc1ccc(S(C)(=O)=O)c(F)c1)C2 | 31 |  |  | 
CC(C)OC(=O)N1CCC2(CC1)CC(CCCOc1ccc(C(=O)N3CCC3)c(F)c1)C2 | 34 | 3.43 (≈ 7.68 µM) |  | IC50 ([5]; read-out: IC50): < 10000 nM; IC50 ([6]; read-out: IC50): < 10000 nM
CCc1cnc(N2CCC3(CC2)CC(CCCOc2ccc(S(C)(=O)=O)cc2)C3)nc1 | 31 | < 0.12 | 0.64 (≈ 1.44 µM) | 
CC(C)OC(=O)N1CCC2(CC1)CC(CCCOc1ccc(C(=O)NC3CC3)nc1)C2 | 47 | 2.11 (≈ 4.91 µM) |  | 
CC(C)(C)OC(=O)N1CCC2(CC1)CC(CCCCOc1ccc(S(C)(=O)=O)cc1)C2 | 154 |  |  | 
CC(C)OC(=O)N1CCC2(CC1)CC(CCCOc1ccc(C(=O)NCC(N)=O)c(F)c1)C2 | 48 | 1.77 (≈ 3.82 µM) | 18.4 (≈ 39.7 µM) | IC50 [4]: Not Active; IC50 [5]: Not Active; IC50 [6]: Not Active; IC50 [7]: Not Active; IC50 [8]: Not Active; clearance [9]: 15.5 mL/min/kg; Vd [10]: 1.01 L/kg; half-life [11]: 50.5 min; AUC(0-t) [12]: 9510 ng·h/mL; bioavailability [13]: 88.6%; Activity [14]: 34%; Activity [15]: 40.2%
CC(C)(C)OC(=O)N1CCC2(CC1)CC(CCCOc1ccc(S(C)(=O)=O)c(F)c1)C2 | 9 |  |  | 
CC(C)OC(=O)N1CCC2(CC1)CC(CCCOc1ccc(S(C)(=O)=O)cc1)C2 | 70 | 0.17 (≈ 0.401 µM) | 7.09 (≈ 16.7 µM) | 
CCc1cnc(N2CCC3(CC2)CC(CCCOc2ccc(S(C)(=O)=O)c(F)c2)C3)nc1 | 123 |  |  | 
Cc1ccc(N2CCC3(CC2)CC(CCCOc2ccc(S(C)(=O)=O)cc2)C3)nc1 | 348 |  |  | 
CC(C)(C)OC(=O)N1CCC2(CC1)CC2CCCOc1ccc(S(C)(=O)=O)cc1 (stereo unspecified) | 830 |  |  | 
CC(C)(C)OC(=O)N1CCC2(CC1)CC(CCCOc1ccc(S(C)(=O)=O)cc1F)C2 | 25 |  |  | 
CC(C)(C)OC(=O)N1CCC2(CC1)CC(CCOc1ccc(S(C)(=O)=O)cc1)C2 | 183 |  |  | 
CS(=O)(=O)c1ccc(OCCCC2CC3(CCN(C(=O)OC4CCCC4)CC3)C2)cc1F | 23 | < 0.14 | 7.65 (≈ 16.4 µM) | 
CC(C)OC(=O)N1CCC2(CC1)CC(CCCOc1ccc(C(=O)NC3CC3)cn1)C2 | 63 | 2.24 (≈ 5.21 µM) |  | 
CC(C)OC(=O)N1CCC2(CC1)CC(CCCOc1ccc(C(=O)N3CC(O)C3)c(F)c1)C2 | 40 | 1.89 (≈ 4.09 µM) |  | IC50 ([5]; read-out: IC50): < 10000 nM; IC50 ([6]; read-out: IC50): < 10000 nM
